The nature of data set [1]: AUC in rat at 10 mg/kg, po. It is filed as ADME, organism-based. More on the design: dose 10 mg/kg, route oral. The settings on record: plasma.
Data set [2] can be described thus: Oral bioavailability in rat at 10 mg/kg. It counts as ADME, organism-based. As to conditions: in vivo. In short, it runs like this: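 Bioavailability was derived from rat oral dosing in 1% N-methyl-2-pyrrolidone, 0.5% Methocel and 0.3% Tween-80, compared with intravenous dosing in a 70% PEG-400-based vehicle.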
The nature of data set [3]: Volume of distribution at steady state in rat at 4 mg/kg, iv. It counts as ADME, organism-based. Details: dose 4 mg/kg, route intravenous. The settings on record: in vivo, read-out: Vdss. In short, it runs like this:
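Rats received intravenous dosing in a vehicle of 70% PEG-400.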

For the next data set, the system named is Liver. Put plainly: Liver-to-plasma partition coefficient in rat.
Data set [4] in a line: Cmax in rat at 10 mg/kg, po. It counts as ADME, organism-based. More on the design: dose 10 mg/kg, route oral. As to conditions: in vivo.
A short description of data set [5]: Drug uptake in rat liver after 8 hrs. It counts as ADME, tissue-based. As to conditions: read-out: Drug uptake.

The structures appear in SMILES notation.

Take `COc1ccc2c(O[C@@H]3C[C@H]4C(=O)N[C@]5(C(=O)NS(=O)(=O)C6(C)CC6)C[C@H]5/C=C\CCCCC[C@H](NC(=O)c5cnn(C)n5)C(=O)N4C3)cc(OC(C)C)nc2c1C`: in data set [1], the AUC is 1.4 µM·h. The bioavailability in data set [2] was determined as 16%. The Vd in data set [3] amounted to 2 L/kg. This compound also showed a concentration ratio (Kp) in the data set with Liver greater than 1500. The compound further gave a Cmax in data set [4] of 870 nM. Besides, the concentration at 8 h in data set [5] is 73 µM.
`COc1ccc2c(O[C@@H]3C[C@H]4C(=O)N[C@]5(C(=O)NS(=O)(=O)C6CC6)C[C@H]5/C=C\CCCCC[C@H](NC(=O)c5ccn(CC(F)(F)F)n5)C(=O)N4C3)cc(OC(C)C)nc2c1C` had an AUC in data set [1] of 1.3 µM·h. In data set [2], the bioavailability was determined as 11%. For the same compound, in data set [3], the Vd worked out at 3.3 L/kg. The compound also yielded a Kp with Liver of 360. In data set [4], this compound displayed a Cmax of 880 nM. The concentration at 8 h in data set [5] is 11 µM.
In the case of `COc1ccc2c(O[C@@H]3C[C@H]4C(=O)N[C@]5(C(=O)NS(=O)(=O)C6(C)CC6)C[C@H]5/C=C\CCCCC[C@H](NC(=O)c5ccn(C)n5)C(=O)N4C3)cc(OC(C)C)nc2c1C`, the area under the curve (AUC) in data set [1] came out at 1.4 µM·h. The bioavailability in data set [2] was found to be 14%. Further, the Vd in data set [3] came out at 0.97 L/kg. The Kp in the data set on Liver is listed as greater than 1500. The concentration in data set [4] peaked (Cmax) at 1300 nM. In data set [5], the concentration at 8 h came out at 56 µM.
Regarding `COc1ccc2c(O[C@@H]3C[C@H]4C(=O)N[C@]5(C(=O)NS(=O)(=O)C6CC6)C[C@H]5/C=C\CCCCC[C@H](NC(=O)c5ccn(CC(F)F)n5)C(=O)N4C3)cc(OC(C)C)nc2c1C`, the AUC in data set [1] turned out to be 0.36 µM·h. Besides, in data set [2], the bioavailability was determined as 6.1%. Also, the Vd in data set [3] turned out to be 0.86 L/kg. Besides, the Kp in the data set on Liver was 323. In data set [4], this compound registered a peak concentration (Cmax) of 300 nM. In addition, the concentration at 8 h in data set [5] worked out at 6.5 µM.

What is called AUC is the area under the concentration-time curve, a measure of exposure. The low end stands for low exposure, the high end for high exposure. The term bioavailability denotes dose-corrected exposure relative to a reference, in per cent. In general, Kp refers to the ratio of the level in a tissue or fluid to that in plasma or blood. For orientation: Cmax means the maximum level reached in the sampled fluid or tissue.
